{
  "source": "PubChem BioAssay AID624074",
  "about": "(Broad Institute, 2012)",
  "note": "Activity calls are given as the source filed them.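 Rule for the calls: active = fitted curve reaches a 35% growth drop -35 below twice the top tested dose; inactive = activity in the wrong direction, or the rest.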",
  "data": [
    {"test_system": "not listed separately", "test": "iron-limited growth inhibition, mexAB-oprM mutant – whole organism, PAK mexAB-OprM mutant, OD600, EDDHA, dry powder, set 4, dose response (AID 624074)", "settings": "P. aeruginosa PAK ΔmexAB-oprM growth with EDDHA, OD600, 28 h; at 100 µM (top of the series)", "summary_of_the_method": "(§1)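 Assay system: Pseudomonas aeruginosa PAK with efflux-deficient ΔmexAB-oprM deletion, whole cells. Medium: succinate M9 medium at pH 7.0. Compound: 15 nM–100 µM final compound. Schedule: compound exposure of 28 h at 30 °C.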", "values": [
      {"smiles": "CCCCC(c1ccc(Cl)cc1)c1nn[nH]n1", "note": "(stereo unspecified)", "activity change, negative = growth inhibition": "-10.1% (inactive)"},
      {"smiles": "COCCNC(C#N)c1ccc(Cl)cc1", "note": "(stereo unspecified)", "activity change, negative = growth inhibition": "-1.19% (inactive)"},
      {"smiles": "COCCC(C#N)c1ccc(F)cc1", "note": "(stereo unspecified)", "activity change, negative = growth inhibition": "-11.9% (inactive)"},
      {"smiles": "CCCCC(C#N)c1ccc(F)cn1", "note": "(stereo unspecified)", "activity change, negative = growth inhibition": "-15.7% (inactive)"}
    ]},
    {"test_system": "P. aeruginosa PAK ΔmexAB-oprM growth with EDDHA, OD600, 28 h", "test": "iron-limited growth inhibition, mexAB-oprM mutant – whole organism, PAK mexAB-OprM mutant, OD600, EDDHA, dry powder, set 4, dose response (AID 624074)", "settings": "not given", "summary_of_the_method": "as §1", "units": {"AC35": "µM"}, "values": [
      {"smiles": "N#CC(c1cccc(C(F)(F)F)n1)c1ccc(Cl)cc1F", "note": "(stereo unspecified)", "AC35": 37.8},
      {"smiles": "N#CC(c1ccc(F)cc1)c1cccc(C(F)(F)F)n1", "note": "(stereo unspecified)", "AC35": 25.6},
      {"smiles": "N#CC(c1ccc(Cl)cc1)c1ncccc1Cl", "note": "(stereo unspecified)", "AC35": 56.2},
      {"smiles": "N#CC(c1ccc(Cl)cc1)c1ccc(Cl)cn1", "note": "(stereo unspecified)", "AC35": 72},
      {"smiles": "N#CC(c1ccc(Cl)cc1)c1cccc(C(F)(F)F)n1", "note": "(stereo unspecified)", "AC35": 29},
      {"smiles": "N#CC(c1cccc(Cl)n1)c1ccc(Cl)cc1F", "note": "(stereo unspecified)", "AC35": 47.5},
      {"smiles": "N#CC(c1ccc(Cl)cc1)c1cccc(Cl)n1", "note": "(stereo unspecified)", "AC35": 60.3}
    ]}
  ]
}
